# Measured values: PubChem BioAssay AID652138 (The Scripps Research Institute Molecular Screening Center, 2013)
# Calls of active or inactive are those of the source.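 Rule for the calls: active = IC50 at or below 10 µM, the dose giving half-maximal inhibition of the luminescence signal; inactive = IC50 above 10 µM.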
# Biological target: Perilipin-5 (Homo sapiens) + 1-acylglycerol-3-phosphate O-acyltransferase ABHD5 (Homo sapiens) (UniProt Q00G26+Q8WTS1)
# Assay: ABHD5-PLIN5 binding inhibitors, late-stage follow-up, biochemical, luminescence, dose response, round 3 (AID 652138)
# Conditions: split G. princeps luciferase complementation, 4 h
# How it was run: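 Material: Split Gaussia princeps luciferase complementation, LucC-tagged ABHD5 with LucN-tagged MLDP | Compound dosing: Triplicate 10-point threefold series, top nominal 40 µM | Incubation: 4 h at 25 °C plus 30 min readout step | Technique: Coelenterazine luminescence | Control set: DMSO as low control, 25 µM trans-chalcone as high control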
# Chain of Perilipin-5 (Homo sapiens) + 1-acylglycerol-3-phosphate O-acyltransferase ABHD5 (Homo sapiens) (Q00G26 whole entry, looked up): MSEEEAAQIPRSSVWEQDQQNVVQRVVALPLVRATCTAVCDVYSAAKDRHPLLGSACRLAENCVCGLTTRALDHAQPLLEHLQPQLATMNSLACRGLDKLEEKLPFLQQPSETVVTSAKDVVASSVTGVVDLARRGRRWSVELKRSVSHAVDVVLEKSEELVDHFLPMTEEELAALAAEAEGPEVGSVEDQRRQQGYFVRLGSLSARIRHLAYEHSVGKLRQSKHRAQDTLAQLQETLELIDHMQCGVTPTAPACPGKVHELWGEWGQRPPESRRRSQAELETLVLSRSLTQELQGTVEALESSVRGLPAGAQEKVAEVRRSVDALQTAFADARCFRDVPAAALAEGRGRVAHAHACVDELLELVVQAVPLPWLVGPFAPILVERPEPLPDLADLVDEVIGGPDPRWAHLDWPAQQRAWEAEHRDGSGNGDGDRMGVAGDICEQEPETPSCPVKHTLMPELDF
# Chain of Perilipin-5 (Homo sapiens) + 1-acylglycerol-3-phosphate O-acyltransferase ABHD5 (Homo sapiens) (Q8WTS1 whole entry, looked up): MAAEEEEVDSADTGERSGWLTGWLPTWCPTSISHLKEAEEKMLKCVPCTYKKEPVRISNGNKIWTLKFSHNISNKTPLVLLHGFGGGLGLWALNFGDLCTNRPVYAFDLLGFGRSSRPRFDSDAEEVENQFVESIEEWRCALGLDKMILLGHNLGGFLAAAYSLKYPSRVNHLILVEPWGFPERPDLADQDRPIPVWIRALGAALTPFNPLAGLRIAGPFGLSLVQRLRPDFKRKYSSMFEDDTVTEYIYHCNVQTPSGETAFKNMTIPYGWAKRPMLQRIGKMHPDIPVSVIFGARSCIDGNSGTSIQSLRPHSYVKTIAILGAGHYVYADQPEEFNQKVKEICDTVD
row,IC50,Compound
1,7.78 µM,CCCCCCCNC(=O)Nc1ccc2c(c1)N(C)C(=O)c1ccccc1S2
2,inactive,CCCCNC(=O)Nc1ccc2c(c1)N(C)C(=O)c1ccccc1S2
3,4.04 µM,CN1C(=O)c2ccccc2Sc2ccc(NC(=O)NCCCc3ccccc3)cc21
4,inactive,Cc1ccc2c(CC(=O)N3CCN(S(=O)(=O)c4ccc5c(c4)OCCO5)CC3)coc2c1
5,4.71 µM,CCCCCCNC(=O)Nc1ccc2c(c1)N(C)C(=O)c1ccccc1S2
6,3.32 µM,CCCCCNC(=O)Nc1ccc2c(c1)N(C)C(=O)c1ccccc1S2
